# MEKK2wt PB1 HTS: modulators of MEK5 binding to wildtype MEKK2, primary screen, biochemical, multiplex bead flow cytometry, Alexa488-MEK5. Mitogen-activated protein kinase kinase kinase 2 (Homo sapiens), Q9Y2U5. Alexa488-MEK5 binding to MEKK2 WT; actives lie on both sides. binding response (% of control), % at 10 µM. hit rate 1.1% among 290,000. AID 1531, 2009; in the data active = binding response below about 67% or above about 130%
# Lipid droplet: inhibitors of hepatocyte lipid droplet formation, primary screen, imaging, high-throughput imaging, BODIPY stain. AML12 mouse hepatocytes, oleate lipid droplets. inhibition, % at 6.5 µM. hit rate 0.4% among 240,000;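 active = lipid droplet intensity inhibited by at least 50%, with more than 500 cells counted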
#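 Assay system: AML12 hepatocytes (mouse) / Also added: 100 µM oleic acid challenge / Times: overnight treatment with compound plus oleate / Detection: high-content imaging of BODIPY-stained droplets and DAPI nuclei / Evaluation: % inhibition of lipid droplet signal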
# MEKK2 mut-MEK5: MEK5 binding signal on mutant MEKK2 PB1, primary screen, biochemical, multiplex bead flow cytometry, Alexa488-MEK5; Alexa488-MEK5 binding to MEKK2 mutant; percent response, % at 10 µM; hit rate 0.35% among 290,000; in the data active = percent response above about 24%, passing the limit was not always enough
# MEKK3 PB1 HTS: modulators of MEKK3-MEK5 PB1 binding, primary screen, biochemical, wildtype MEKK3, multiplex bead flow cytometry, Alexa488-MEK5 | bead-based flow cytometry, Alexa488-MEK5 binding to MEKK3; actives lie on both sides; 0 = blocked by unlabeled MEK5, 100 = vehicle | AID 1529, 2009 | hit rate 1.4% among 290,000 | binding response (% of control), % at 10 µM;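 active = binding response more than 3 SD above or below the average of its plate-row segment, actives on both sides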;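 note: Alexa488 bead fluorescence after subtracting the streptavidin-only scavenger bead signal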
# Target sequence (Q99759 whole entry, looked up): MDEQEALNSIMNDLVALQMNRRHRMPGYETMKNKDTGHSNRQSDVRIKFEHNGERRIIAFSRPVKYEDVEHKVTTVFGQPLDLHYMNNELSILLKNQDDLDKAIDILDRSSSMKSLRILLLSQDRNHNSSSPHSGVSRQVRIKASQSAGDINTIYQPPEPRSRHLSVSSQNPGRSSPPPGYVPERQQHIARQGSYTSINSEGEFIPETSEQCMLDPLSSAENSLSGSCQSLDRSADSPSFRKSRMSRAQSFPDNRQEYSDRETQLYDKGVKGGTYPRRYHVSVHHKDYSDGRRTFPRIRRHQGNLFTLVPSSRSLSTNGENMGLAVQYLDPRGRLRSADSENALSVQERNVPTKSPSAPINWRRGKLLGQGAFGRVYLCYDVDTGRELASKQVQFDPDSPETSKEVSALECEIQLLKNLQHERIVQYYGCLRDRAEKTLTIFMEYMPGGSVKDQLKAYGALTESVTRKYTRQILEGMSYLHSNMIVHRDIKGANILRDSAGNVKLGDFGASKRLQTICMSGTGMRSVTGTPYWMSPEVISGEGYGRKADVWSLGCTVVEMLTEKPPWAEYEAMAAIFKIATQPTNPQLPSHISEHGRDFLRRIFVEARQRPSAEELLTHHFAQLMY
# Hep lipid conf: hepatocyte lipid droplet accumulation inhibitors, confirmation, imaging, AML12 mouse hepatocytes, single concentration, high-content. shares compounds with Lipid droplet. inhibition, % at 5.2 µM. hit rate 65% among 870. BODIPY lipid droplet imaging; droplets induced with 100 µM oleic acid;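 active = inhibition of lipid droplet metric at least 50%, with more than 300 cells in each of four replicates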;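 note: plate controls were DMSO with oleic acid for no effect and 5 µM Triacsin-C for full effect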
# AML12 cytotox: AML12 hepatocyte cytotoxicity, counter-screen for hepatic lipid droplet formation project, imaging, DAPI nuclear morphology imaging | shares compounds with Lipid droplet | AML12 mouse hepatocytes; stronger effect = higher value; cells fed 100 µM oleate overnight | z-score at 5 µM | hit rate 3% among 870 | AID 463200, 2010; in the data active = z-score above about 6.3;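 note: compound exposure lasted overnight at 37 °C before fixation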
# AML12 tox ATP: AML12 hepatocyte cytotoxicity, confirmation, cytotoxicity control for hepatic lipid droplet formation project, cell-based, single concentration | shares compounds with Lipid droplet | AML12 mouse hepatocyte viability, ATP luminescence; cells loaded with 100 µM oleic acid | cytotoxicity, % at 50 µM | 530 tested, under 10 active;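 active = cytotoxicity above 50% in each of four replicates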;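 note: compound exposure lasted overnight at 37 °C before the ATP read; 0% = DMSO-treated cells and 100% = wells with no cells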
# Numbers without * were called inactive; x = no result given. Shown are actives, neighbours in structure and some others; about 2.6% of the full set was active somewhere.
SMILES,MEKK2wt PB1 HTS,Lipid droplet,MEKK2 mut-MEK5,MEKK3 PB1 HTS,Hep lipid conf,AML12 cytotox,AML12 tox ATP
CCCCCn1c(N)c(-c2nc3ccccc3s2)c2c([N+](=O)[O-])nn(CC)c(=O)c21,102.0,71.5*,6.0,102.0,73.3*,-0.716,-14.2
Cc1cc(C(=O)NC2CCCc3c2cnn3-c2ccc(C)c(C)c2)nc(C)n1 (configuration not stated),102.0,58.3*,7.0,98.0,61.8,-1.08,0.3
COc1ccc(NC(=O)Cc2c(C)n(C(=O)c3ccc(Cl)cc3)c3ccc(OC)cc23)cc1,109.0,82.7*,14.0,96.0,98.3*,0.433,x
c1ccc2[nH]c(N3CCOCC3)nc2c1,109.0,x,8.0,107.0,x,x,x
COc1ccc2nc(N=Nc3ccc(O)c4ccccc34)sc2c1,106.0,70.6*,8.0,81.0,104.7*,5.53,x
O=C(NNS(=O)(=O)c1ccc(F)cc1)c1cc2ccccc2cc1O,103.0,-5.9,0.0,102.0,x,x,x
CC(C)CC(=O)Nc1nnc(CSCc2ccc(F)cc2)s1,102.0,4.0,0.0,105.0,x,x,x
CC1CN(C(=O)c2ccc(NS(=O)(=O)c3ccc(F)cc3)cc2)CC(C)O1 (configuration not stated),112.0,7.3,8.0,105.0,x,x,x
CCc1ccc(OCC(=O)Nc2cccc3c2CCCC3)cc1,103.0,16.0,0.0,115.0,x,x,x
Cc1c(NC(=O)COC(=O)CCc2c[nH]c3ccccc23)c(=O)n(-c2ccccc2)n1C,108.0,-12.7,7.0,102.0,x,x,x
OC(COc1ccc2ccccc2c1)CN1CCCC1 (configuration not stated),102.0,x,2.0,90.0,x,x,x
CCC(C)Sc1nnc(NC(=O)c2ccco2)s1 (configuration not stated),109.0,x,6.0,103.0,x,x,x
O/N=C(/c1ccc(F)cc1)C1CC1c1c(F)cccc1Cl (configuration not stated),95.0,x,0.0,100.0,x,x,x
COc1ccc(C)cc1NC(=O)C/C(C)=N/NC(=O)Cc1cccc2ccccc12,95.0,72.3*,-8.0,98.0,70.0*,-0.611,10.7
O=C(CCNC(=O)C1CCN(S(=O)(=O)c2ccccc2)CC1)NCc1ccc(Cl)cc1,106.0,-1.8,0.0,102.0,x,x,x
CC1CCCCN1Cc1c(O)ccc2c(=O)c(-c3ccccc3)coc12 (configuration not stated),106.0,87.3*,1.0,103.0,-34.6,1.02,x
CCOc1ccccc1NC(=O)N1CCC(C(=O)c2ccc(F)cc2)CC1,107.0,58.7*,1.0,106.0,94.6*,0.00254,12.5
CCOc1ccc(CN(C)C(=O)CNC(=O)C2CCCCC2)cc1OC,105.0,22.6,3.0,102.0,x,x,x
CN(Cc1cccc(F)c1)C(=O)CNS(=O)(=O)c1ccc2ccccc2c1,100.0,-23.0,2.0,100.0,x,x,x
CCOc1cc(/C=N\Nc2nc(Nc3ccccc3)nc(N3CCOCC3)n2)ccc1OC(=O)c1ccco1,111.0,132.0*,12.0,100.0,108.8*,20.5*,x
CC(C)C1COC(c2cccn2Cc2ccccc2Cl)=N1 (configuration not stated),87.0,2.8,6.0,99.0,x,x,x
NC(=O)[C@@H]1CCCNc2c(I)cc([N+](=O)[O-])cc2C(=O)N[C@@H](CO)C(=O)NCC(=O)N1,95.0,-1.7,1.0,95.0,x,x,x
COC(=O)C1=C(C(=O)OC)SC(=C2C(=S)C(C)(C)N(C(=O)C(C)C)c3ccccc32)S1,93.0,56.8*,-1.0,99.0,102.1*,0.568,16.5
Cc1cccc(C)c1NC(=O)NC1(C(=O)NCC2CCCO2)CCCCC1 (configuration not stated),96.0,4.6,-6.0,99.0,x,x,x
CC1CC(C)CN(C(=O)c2ccc3c(c2NCCO)C(=O)c2ccccc2C3=O)C1 (configuration not stated),102.0,91.4*,3.0,102.0,114.7*,-0.984,37.3
SMILES,MEKK2wt PB1 HTS,Lipid droplet,MEKK2 mut-MEK5,MEKK3 PB1 HTS,Hep lipid conf,AML12 cytotox,AML12 tox ATP
O=C(CCNC(=O)C1CCN(S(=O)(=O)c2ccccc2)CC1)NCc1ccc(Cl)cc1Cl,106.0,55.8*,4.0,104.0,75.1*,-0.396,12.4
CC(=O)c1cccc(NS(=O)(=O)c2ccc(N/C=C\C(=O)c3ccc(C)cc3)cc2)c1,99.0,x,-5.0,102.0,x,x,x
O=C(COc1ccc(Cl)cc1)Nc1ccc2c(c1)C(=O)NC2=O,101.0,59.5*,5.0,99.0,4.7,0.0792,x
CCOc1ccccc1Nc1nnc(SC(C)C(=O)Nc2nc(-c3ccccc3)cs2)s1 (configuration not stated),94.0,74.8*,-2.0,97.0,105.4*,-0.199,6.9
C=CCC1(N(C(C)=O)c2ccccc2)CCCCC1,89.0,-1.3,-10.0,93.0,x,x,x
OCCCNc1cc(-c2ccnc(Nc3cccc(Cl)c3)n2)ccn1,105.0,77.4*,-4.0,86.0,90.0*,27.4*,x
CC(=O)c1ccc(NC(=O)Cn2cnc(S(=O)(=O)N3CCC(C)CC3)c2)cc1,98.0,-17.3,3.0,102.0,x,x,x
Cc1ccc(OP(=O)(Nc2c(C)n(C)n(-c3ccccc3)c2=O)Oc2ccc(C)cc2)cc1,102.0,-7.9,-3.0,100.0,x,x,x
c1ccc(CNc2nc(-c3cccnc3)nc3ccccc23)cc1,95.0,0.8,2.0,95.0,x,x,x
CC(NC(=O)[C@@H](C)NC(=O)[C@@H]1Cc2ccccc2CN1C(=O)OC(C)(C)C)c1ccccc1 (some centres not stated),101.0,68.5*,2.0,100.0,76.1*,-0.241,12.9
Cc1cc(C)cc(C(=O)Nc2cccc(NC(=O)c3ccco3)c2)c1,99.0,21.3,-2.0,100.0,x,x,x
CCCCN(CCCNC(=O)Cn1nc(CC)n2c(cc3sc(C)cc32)c1=O)Cc1ccccc1,111.0,69.1*,12.0,101.0,88.9*,-0.5,15.3
O=C(NC1CCCCCC1)c1ccc(=O)n(Cc2ccccc2)n1,100.0,24.0,-7.0,108.0,x,x,x
Nc1nc(-c2ccc(Cl)cc2)c(N=Nc2ccc(S(=O)(=O)N3CCOCC3)cc2)s1,89.0,64.7*,-2.0,93.0,33.2,0.732,x
Cc1ccccc1N(C(=O)CNC(=O)c1ccco1)C(C(=O)NC1CCCCC1)c1cccnc1 (configuration not stated),99.0,6.9,7.0,100.0,x,x,x
C=C(C)[C@@H]1CC[C@]2(C(=O)O)CC[C@]3(C)C(CCC4[C@@]5(C)CC[C@H](O)C(C)(C)C5CC[C@]43C)C12 (some centres not stated),93.0,57.9*,2.0,101.0,20.4,0.656,x

# From PubChem
